From ChEMBL document CHEMBL3272008, “Synthesis and biological actions of 2-substituted quinolizidines” (J Med Chem, 1976)
Activity calls are given as the source filed them. The rule behind the calls is not given here.

Assays:
[1] = tested on: Mus musculus; assay: Depression of spontaneous motor activity in Swiss-Webster mouse at 50 mg/kg, ip by photocell cage test relative to control; assay type: functional; settings: route intraperitoneal
Method in brief: (§1)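 Compound was dissolved in minimal 1.5 M NaH2PO4, diluted with water and given ip. Two mice given the same dose went into each of three photocell actophotometer cages 10 min after the rotarod test started. Counts were taken over 15 min, starting 5 min after placement. A factorial design across cages cancelled differences between units. Results were given as % of control, with significance by Student's t test (p < 0.05).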

[2] = tested on: Mus musculus; assay: Depression of forced motor activity in Swiss-Webster mouse at 12.5 mg/kg, ip after 30 mins by rotarod test relative to control; assay type: functional; settings: route intraperitoneal
Method in brief: (§2)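 Mice were dosed ip with vehicle or compound dissolved in a minimum of 1.5 M NaH2PO4 and diluted with water. On the rotarod, speed was 4 rpm for 30 sec, then 6 rpm for 30 sec, then increased every 30 sec up to a maximum of 50 rpm until the fall. Each mouse had four trials, two per day on two consecutive days, spaced 4–6 hr apart. The fourth trial was run 30 min after dosing. The read-out was trial time (sec) as % of control, with significance by Student's t test (p < 0.05).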

[3] = tested on: Mus musculus; assay: Depression of forced motor activity in Swiss-Webster mouse at 50 mg/kg, ip after 30 mins by rotarod test relative to control; assay type: functional; settings: route intraperitoneal; method in brief: as §2
[4] = Acute toxicity in ip dosed Swiss-Webster mouse administered as single dose after 7 days; assay type: organism-based; settings: in vivo
Method in brief: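 Mice given a single ip dose at each of four dose levels; lethality followed over 7 days; LD50 with 95% confidence limits estimated by the method of Weil. Compounds dissolved in minimal 1.5 M NaH2PO4, diluted with water; haloperidol in minimal 50% (w/v) tartaric acid-water.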

[5] = tested on: Mus musculus; assay: Depression of spontaneous motor activity in Swiss-Webster mouse at 25 mg/kg, ip by photocell cage test relative to control; assay type: functional; settings: route intraperitoneal; method in brief: as §1
[6] = tested on: Mus musculus; assay: Depression of forced motor activity in Swiss-Webster mouse at 25 mg/kg, ip after 30 mins by rotarod test relative to control; assay type: functional; settings: route intraperitoneal; method in brief: as §2
[7] = tested on: Rattus norvegicus; assay: Reduction in heart rate in Wistar rat at 50 mg/kg, ip; assay type: functional, organism-based; set-up: dose 50 mg/kg
Method in brief: (§3)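 Male Wistar rats (175–225 g) dosed ip (vehicle dilute NaH2PO4 in water). Gross behaviour observed; respiratory rate, heart rate, rectal temperature and pupil size measured. Three treated rats per dose compared with one control.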

[8] = tested on: Rattus norvegicus; assay: Reduction in respiratory rate in Wistar rat at 50 mg/kg, ip; assay type: functional, organism-based; set-up: dose 50 mg/kg; method in brief: as §3
[9] = tested on: Mus musculus; assay: Depression of forced motor activity in Swiss-Webster mouse at 100 mg/kg, ip after 30 mins by rotarod test relative to control; assay type: functional; settings: route intraperitoneal
Method in brief: (§4)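 Rotarod in mice: rod at 4 rpm for 30 sec, 6 rpm next 30 sec, then stepped up every 30 sec (max 50 rpm) until fall. Six mice at a time, four trials (two per day, 4–6 hr apart, two consecutive days); vehicle or compound ip 30 min before fourth trial. Time on rod as % of control; Student's t test, p < 0.05.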

[10] = tested on: Mus musculus; assay: Depression of spontaneous motor activity in Swiss-Webster mouse at 100 mg/kg, ip by photocell cage test relative to control; assay type: functional; settings: route intraperitoneal
Method in brief: (§5)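 Spontaneous activity in three photocell cages: two mice given the same ip dose placed per cage 10 min after rotarod start; 15-min count begun 5 min after placement. Each dose run in factorial design across all three cages to offset unit sensitivity. Counts expressed as % of control; Student's t test, p < 0.05.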

[11] = tested on: Rattus norvegicus; assay: Reduction in ptosis in Wistar rat at 50 mg/kg, ip after 1 to 5 hrs; assay type: functional, organism-based; set-up: dose 50 mg/kg; method in brief: as §3
[12] = tested on: Mus musculus; assay: Depression of spontaneous motor activity in ip dosed Swiss-Webster mouse by photocell cage test relative to control; assay type: functional, organism-based; method in brief: as §1
[13] = tested on: Rattus norvegicus; assay: Depression of motor activity in Wistar rat at 50 mg/kg, ip after 1 to 5 hrs; assay type: functional, organism-based; set-up: dose 50 mg/kg; method in brief: as §3
[14] = tested on: Rattus norvegicus; assay: Reduction in body temperature in Wistar rat at 50 mg/kg, ip relative to control; assay type: functional; settings: route intraperitoneal; method in brief: as §3
[15] = tested on: Rattus norvegicus; assay: Increase in pupil size in Wistar rat at 50 mg/kg, ip; assay type: functional, organism-based; set-up: dose 50 mg/kg; method in brief: as §3
[16] = tested on: Mus musculus; assay: Depression of forced motor activity in ip dosed Swiss-Webster mouse after 30 mins by rotarod test relative to control; assay type: functional, organism-based; method in brief: as §2
[17] = tested on: Rattus norvegicus; assay: Reduction in body temperature in Wistar rat at 1 to 6 mg/kg, ip relative to control; assay type: functional; settings: dose mg/kg 6; route intraperitoneal; in the assay text read “6 mg/kg” for “1 to 6 mg/kg”
Method in brief: (§6)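 Male Wistar rats (175–225 g) were injected ip, with three treated rats and one control per dose. Compounds were in minimal 1.5 M NaH2PO4 diluted with water; the reference drug was in minimal 50% (w/v) tartaric acid-water. Gross behavior was observed. Respiratory rate, heart rate, rectal temperature and pupil size were measured at time points after dosing.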

[18] = tested on: Mus musculus; assay: Depression of forced motor activity in Swiss-Webster mouse at 10 mg/kg, ip after 30 mins by rotarod test relative to control; assay type: functional; settings: route intraperitoneal; method in brief: as §4
[19] = tested on: Mus musculus; assay: Depression of spontaneous motor activity in Swiss-Webster mouse at 2.5 mg/kg, ip by photocell cage test relative to control; assay type: functional; settings: route intraperitoneal; method in brief: as §1
[20] = tested on: Mus musculus; assay: Acute toxicity in ip dosed Swiss-Webster mouse assessed as ataxia administered as single dose after 72 hrs; assay type: organism-based; settings: in vivo
[21] = tested on: Rattus norvegicus; assay: Depression of motor activity in Wistar rat at 1 to 6 mg/kg, ip; assay type: functional, organism-based; method in brief: as §6
[22] = tested on: Mus musculus; assay: Depression of spontaneous motor activity in Swiss-Webster mouse at 10 mg/kg, ip by photocell cage test relative to control; assay type: functional; settings: route intraperitoneal; method in brief: as §5
[23] = tested on: Mus musculus; assay: Acute toxicity in ip dosed Swiss-Webster mouse assessed as tremor administered as single dose after 72 hrs; assay type: organism-based; settings: in vivo
[24] = tested on: Mus musculus; assay: Depression of forced motor activity in Swiss-Webster mouse at 5 mg/kg, ip after 30 mins by rotarod test relative to control; assay type: functional; settings: route intraperitoneal; method in brief: as §4
[25] = tested on: Mus musculus; assay: Depression of forced motor activity in Swiss-Webster mouse at 2.5 mg/kg, ip after 30 mins by rotarod test relative to control; assay type: functional; settings: route intraperitoneal; method in brief: as §2
[26] = tested on: Rattus norvegicus; assay: Induction of ptosis in Wistar rat at 1 to 6 mg/kg, ip; assay type: functional, organism-based; settings: in the assay text read “6 mg/kg” for “1 to 6 mg/kg”; method in brief: as §6
[27] = tested on: Mus musculus; assay: Acute toxicity in ip dosed Swiss-Webster mouse assessed as death administered as single dose after 72 hrs; assay type: organism-based; settings: in vivo
[28] = tested on: Mus musculus; assay: Depression of spontaneous motor activity in Swiss-Webster mouse at 5 mg/kg, ip by photocell cage test relative to control; assay type: functional; settings: route intraperitoneal; method in brief: as §5
[29] = tested on: Rattus norvegicus; assay: Reduction in grip strength in Wistar rat at 20 mg/kg, ip after 0.5 to 1 hr; assay type: functional, organism-based; set-up: dose 20 mg/kg; method in brief: as §6
[30] = tested on: Rattus norvegicus; assay: Reduction of heart rate in Wistar rat at 1 to 6 mg/kg, ip after 0.5 to 1 hr; assay type: functional, organism-based; settings: 20 mg/kg, in the assay text read “20 mg/kg” for “1 to 6 mg/kg”; method in brief: as §6
[31] = tested on: Mus musculus; assay: Depression of spontaneous motor activity in Swiss-Webster mouse at 30 mg/kg, ip by photocell cage test relative to control; assay type: functional; settings: route intraperitoneal; method in brief: as §5
[32] = tested on: Rattus norvegicus; assay: Depression of motor activity in Wistar rat at 20 mg/kg, ip after 0.5 to 1 hr; assay type: functional, organism-based; set-up: dose 20 mg/kg; method in brief: as §6
[33] = tested on: Mus musculus; assay: Depression of forced motor activity in Swiss-Webster mouse at 30 mg/kg, ip after 30 mins by rotarod test relative to control; assay type: functional; settings: route intraperitoneal; method in brief: as §4
[34] = tested on: Rattus norvegicus; assay: Reduction in startle response in Wistar rat at 20 mg/kg, ip after 0.5 to 1 hr; assay type: functional, organism-based; set-up: dose 20 mg/kg; method in brief: as §6
[35] = tested on: Mus musculus; assay: Depression of spontaneous motor activity in Swiss-Webster mouse at 60 mg/kg, ip by photocell cage test relative to control; assay type: functional; settings: route intraperitoneal; method in brief: as §5
[36] = tested on: Mus musculus; assay: Depression of forced motor activity in Swiss-Webster mouse at 15 mg/kg, ip after 30 mins by rotarod test relative to control; assay type: functional; settings: route intraperitoneal; method in brief: as §4
[37] = tested on: Rattus norvegicus; assay: Reduction in body temperature in Wistar rat at 20 mg/kg, ip relative to control; assay type: functional; settings: route intraperitoneal; method in brief: as §6
[38] = tested on: Mus musculus; assay: Depression of forced motor activity in Swiss-Webster mouse at 60 mg/kg, ip after 30 mins by rotarod test relative to control; assay type: functional; settings: route intraperitoneal; method in brief: as §4
[39] = tested on: Rattus norvegicus; assay: Induction of ptosis in Wistar rat at 20 mg/kg, ip after 10 mins to 3 hrs; assay type: functional, organism-based; set-up: dose 20 mg/kg; method in brief: as §6
[40] = tested on: Mus musculus; assay: Depression of spontaneous motor activity in Swiss-Webster mouse at 15 mg/kg, ip by photocell cage test relative to control; assay type: functional; settings: route intraperitoneal; method in brief: as §5
[41] = tested on: Rattus norvegicus; assay: Reduction of respiration rate in Wistar rat at 1 to 6 mg/kg, ip after 0.5 to 1 hr; assay type: functional, organism-based; settings: 20 mg/kg, in the assay text read “20 mg/kg” for “1 to 6 mg/kg”; method in brief: as §6
[42] = tested on: Mus musculus; assay: Depression of spontaneous motor activity in Swiss-Webster mouse at 12.5 mg/kg, ip by photocell cage test relative to control; assay type: functional; settings: route intraperitoneal; method in brief: as §1

Compound | Activity [1] [%] | Activity [2] [%] | Activity [3] [%] | LD50 at 168 h [4] [mg/kg] | Activity [5] [%] | Activity [6] [%] | Activity [9] [%] | Activity [10] [%] | Activity [12] | Activity [16] | other results
O[C@]1(c2cccc(Cl)c2)CCN2CCCCC2C1 (single isomer, unassigned) | 74.3 | 88.6 | 34.3 | 134 | 89.9 | 83.6 |  |  |  |  | 
O[C@]1(c2ccc(Cl)cc2)CCN2CCCCC2C1 (stereo not given in full) | 18.1 |  | 26.7 | 229 | 19.4 | 71.3 | 9.7 | 2.6 | Dose-dependent effect | Dose-dependent effect | Activity [7]: Active; Activity [8]: Active; Activity [11]: Active; Activity [13]: Active; T [14]: 1 °C; Activity [15]: Active
O=C(CCCN1CCC(O)(c2ccc(Cl)cc2)CC1)c1ccc(F)cc1 [HALOPERIDOL] |  |  |  | 49.7 |  |  |  |  |  |  | T [17]: 2 °C; Activity [18]: 26.4%; Activity [19]: 27.6%; Activity [20]: Toxic; Activity [21]: Active; Activity [22]: 0.2%; Activity [23]: Toxic; Activity [24]: 79.4%; Activity [25]: 99.3%; Activity [26]: Active; Activity [27]: Toxic; Activity [28]: 13%
O=C(c1ccc(F)cc1)[C@@H]1CCN2CCCC[C@@H]2C1 (single isomer, unassigned) |  |  |  | 193 |  |  |  |  | Dose-dependent effect | Dose-dependent effect | Activity [29]: Active; Activity [30]: Active; Activity [31]: 9.6%; Activity [32]: Active; Activity [33]: 15.2%; Activity [34]: Active; Activity [35]: 0%; Activity [36]: 26.5%; T [37]: 3 °C; Activity [38]: 4.8%; Activity [39]: Active; Activity [40]: 2.5%; Activity [41]: Active
O[C@@]1(c2cccc(C(F)(F)F)c2)CCN2CCCCC2C1 (single isomer, unassigned) | 111 |  | 100.5 | 262 | 119 | 97.9 | 29.6 | 5.5 |  |  | 
O[C@]1(c2ccc(C(F)(F)F)cc2)CCN2CCCCC2C1 (single isomer, unassigned) | 17.5 | 115.2 | 31.5 | 125 | 39.3 | 100.6 |  |  | Dose-dependent effect |  | Activity [42]: 90%
